Converted amounts (≈) assume the structure as drawn.
What was measured:
[1] = tested on: Mycobacterium tuberculosis; test: Antimycobacterial activity against multidrug-resistant Mycobacterium tuberculosis A8 241 after 28 days by colony forming unit determination; format: functional; settings: A8 241, 672 h
How it was run: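 Compounds added to Sula liquid medium as DMSO solutions (DMSO at most 2%), incubated at 37 °C for 28 days. MIC is the lowest concentration giving visible growth inhibition. Activity was confirmed by CFU counts after subculture onto drug-free Löwenstein-Jensen solid medium.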

[2] = Selectivity index, ratio of IC50 for human HepG2 cells to MIC for multidrug-resistant Mycobacterium tuberculosis A8 241; format: functional

Row | SMILES | MIC [1] [mg/L] | Selectivity Index [2]
1 | O=C(N/N=C/Nc1ccc(C(=O)O)c(O)c1)c1ccc(C(F)(F)F)cc1 | 0.5 (≈ 1.36 µM) | 
2 | O=C(N/N=C/N1CCN(c2cc3c(cc2F)c(=O)c(C(=O)O)cn3C2CC2)CC1)c1cccc(F)c1 | 0.5 (≈ 1.01 µM) | 804.76
3 | O=C(N/N=C/Nc1ccc(C(=O)O)c(O)c1)c1cccc(C(F)(F)F)c1 | 0.5 (≈ 1.36 µM) | 
4 | O=C(N/N=C/Nc1ccc(C(=O)O)c(O)c1)c1cccc(F)c1 | 0.5 (≈ 1.58 µM) | 592.64
5 | O=C(O)c1cn(C2CC2)c2cc(N3CCNCC3)c(F)cc2c1=O [CIPROFLOXACIN] | 1.5 (≈ 4.53 µM) | 110.37
6 | O=C(N/N=C/N1CCN(c2cc3c(cc2F)c(=O)c(C(=O)O)cn3C2CC2)CC1)c1ccc(F)cc1 | 0.5 (≈ 1.01 µM) | 1268.58
7 | CCn1cc(C(=O)O)c(=O)c2cc(F)c(N3CCN(/C=N/NC(=O)c4ccc(C(F)(F)F)cc4)CC3)cc21 | 5 (≈ 9.37 µM) | 3.98
8 | Nc1ccc(C(=O)O)c(O)c1 [AMINOSALICYLIC ACID] | 0.25 (≈ 1.63 µM) | 
9 | NNC(=O)c1ccncc1 [ISONIAZID] | 1 (≈ 7.29 µM) | 
10 | O=C(N/N=C/N1CCN(c2cc3c(cc2F)c(=O)c(C(=O)O)cn3C2CC2)CC1)c1ccc(C(F)(F)F)cc1 | 0.5 (≈ 0.917 µM) | 378.41
11 | O=C(N/N=C/N1CCN(c2cc3c(cc2F)c(=O)c(C(=O)O)cn3C2CC2)CC1)c1cccc(C(F)(F)F)c1 | 0.5 (≈ 0.917 µM) | 351.15
12 | O=C(N/N=C/Nc1ccc(C(=O)O)c(O)c1)c1ccc(F)cc1 | 0.5 (≈ 1.58 µM) | 
13 | O=C(O)c1ccc(N/C=N/NC(=O)c2ccccc2F)cc1O | 0.5 (≈ 1.58 µM) | 767.77
14 | CCn1cc(C(=O)O)c(=O)c2cc(F)c(N3CCNCC3)cc21 [NORFLOXACIN] | 10 (≈ 31.3 µM) | 15.87
15 | CCn1cc(C(=O)O)c(=O)c2cc(F)c(N3CCN(/C=N/NC(=O)c4cccc(F)c4)CC3)cc21 | 5 (≈ 10.3 µM) | 38

From ChEMBL document CHEMBL1828506, “New fluorine-containing hydrazones active against MDR-tuberculosis” (Eur J Med Chem, 2011)
